FGF22 binding – binders of human FGF22 protein, primary screen, FGF22 synaptogenesis inhibitor project, biophysical, thermal shift, single point | recombinant FGF22 thermal shift, SYPRO orange fluorescence; percent of sucrose octasulfate shift, DMSO zero | AID 651658, 2012 | hit rate 1.5% among 340,000 | activity (Tm shift, normalised), % at 9.99 µM;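 active = mean Tm shift, scaled 0 neutral to 100 positive control, at about 1.3% or above, every replicate too, limit read from the data; inconclusive = no clear call, values can overlap the other calls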
E-sel inducer – E-selectin induction in HUVECs, primary screen, imaging, HUVEC, immunofluorescence imaging, single point; P16581; normalized: neutral wells 0, TNF-alpha wells 100; activation, % at 7.58 µM; hit rate 0.37% among 260,000; AID 686992, 2013;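 active = mean E-selectin-positive cell signal at least 10% of the positive control, reached in at least 60% of replicates, without over 20% cell loss; inconclusive = no rule given, readout overlaps actives, possibly toxicity-flagged; inactive = the rest, including those meeting only one limit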
Target sequence (P16581 whole entry, looked up): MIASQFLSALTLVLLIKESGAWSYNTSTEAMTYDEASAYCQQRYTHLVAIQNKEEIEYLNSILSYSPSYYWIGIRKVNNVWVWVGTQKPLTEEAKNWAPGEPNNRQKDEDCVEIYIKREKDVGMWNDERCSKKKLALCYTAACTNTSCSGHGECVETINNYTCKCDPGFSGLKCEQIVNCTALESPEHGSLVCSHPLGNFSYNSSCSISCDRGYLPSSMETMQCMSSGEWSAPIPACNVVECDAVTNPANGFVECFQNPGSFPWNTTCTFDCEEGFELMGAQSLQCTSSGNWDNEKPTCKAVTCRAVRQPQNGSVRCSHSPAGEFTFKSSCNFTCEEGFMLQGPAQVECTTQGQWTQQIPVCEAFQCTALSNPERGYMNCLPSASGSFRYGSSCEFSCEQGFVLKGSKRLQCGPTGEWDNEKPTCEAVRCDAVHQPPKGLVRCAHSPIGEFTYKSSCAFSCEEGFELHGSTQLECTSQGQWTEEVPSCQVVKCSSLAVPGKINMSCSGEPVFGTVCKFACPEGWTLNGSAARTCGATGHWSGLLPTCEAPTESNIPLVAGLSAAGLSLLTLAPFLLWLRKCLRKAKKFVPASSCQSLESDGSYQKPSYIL
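Assay system: HUVEC, human umbilical vein endothelial cells / Amount: 3,000 HUVEC/well / Controls: TNF-alpha positive control, DMSO neutral control / Compound dosing: single concentration / Medium: EGM-2 over gelatin coat / Evaluation: percent E-selectin-positive cells / Signal: immunofluorescence imaging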
ERAP1 HTS inh – human ERAP1 aminopeptidase inhibitors, primary screen, biochemical, single point, plate reader. Endoplasmic reticulum aminopeptidase 1 (Homo sapiens), Q9NZ08. recombinant ERAP1, Leu-AMC fluorescence, 60 min. inhibition, % at 10.7 µM. hit rate 0.15% among 340,000. AID 652197, 2013;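 active = mean replicate inhibition of at least 30%, or all replicates individually reaching that 30% level; inactive = mean below 30% and not every replicate reaching it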;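 also: 0% = neutral control wells and 100% = L-leucinethiol positive control wells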
DENV2 CPE rescue – inhibitors of DENV2 cytopathic effect, primary screen, cell-based, plate reader, single concentration; DENV2-infected cells, cytopathic effect rescue; CPE inhibition, % at 9.99 µM; hit rate 1.7% among 350,000; AID 651640, 2012; in the data active = CPE inhibition above about 20%, passing the limit was not always enough; inconclusive = no clear call, values can overlap the other calls; tested in BHK-21 cells;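 also: 0% = median of neutral control wells and 100% = median of positive control wells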
CFTR F508del cor – F508del CFTR correction, initial screen, CFBE line, single point | CFBE cells, YFP halide quenching; stimulated with forskolin plus potentiator P3; % fluorescence drop versus neutral controls | activity (quench increase), % at 7.58 µM | hit rate 0.36% among 350,000;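 active = mean added fluorescence quench of at least 8% versus neutral control, with both replicates also reaching 8%; inconclusive = only one of the mean or replicate conditions met; inactive = mean below 8% and not both replicates reaching 8%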;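 also: cells transiently co-express mutant CFTR-F508del with the halide-sensitive YFP; corrector assay measuring rescue of mutant channel to the surface after 24 h compound exposure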
* marks the source's active call; other numbers are inactive results; u = inconclusive; x = no result given. A selection: hits, their analogues and other compounds. The true share with any hit is near 3.7%.

SMILES	FGF22 binding	E-sel inducer	ERAP1 HTS inh	DENV2 CPE rescue	CFTR F508del cor
Cc1noc(C)c1S(=O)(=O)N(C)C[C@@H]1OCCCC[C@H](C)Oc2ccc(NS(C)(=O)=O)cc2C(=O)N([C@@H](C)CO)C[C@H]1C	1	0	1	-7	1
O=S1(=O)Cc2cc3ccccc3cc2C1	43*	x	-2	1	4
CC(=O)Nc1cccc(OCCCNC(=O)c2ccc(F)cc2)c1	0	0	-2	9	0
O=C(Nc1cccc(C(F)(F)F)c1)Nn1cnnc1	0	x	-3	-2	-2
COc1ccc2c3c([nH]c2c1)[C@@H](CO)N(S(C)(=O)=O)CC31CN(C(=O)c2ccccc2)C1	0	0	x	23*	-2
N#C[C@H]1[C@@H](c2ccccc2-c2ccccc2)[C@H](CO)N1C(=O)NC1CCCCC1	x	0	-1	7	1
CCN(CCn1cccn1)Cc1nc(-c2ccc(OC)cc2)no1	43*	x	3	-5	0
CC1CCCC(NC(=O)COC(=O)c2ccc([N+](=O)[O-])s2)C1C (stereo unspecified)	0	1	0	-5	0
O=[N+]([O-])c1cccnc1NCc1cccs1	43*	0	-1	-2	0
CC(C)NC(=O)N1CC[C@@H]2[C@H]1c1cc(Br)ccc1N(C)[C@@H]2CO	0	2	0	108*	0
C[C@@H]1CCCCO[C@H](CN(C)C(=O)Cc2ccccc2)[C@H](C)CN([C@H](C)CO)C(=O)c2cc(NS(C)(=O)=O)ccc2O1	0	0	-4	16	3
Cc1ccc(S(=O)(=O)NCC(=O)OCC(=O)N(Cc2ccccc2)C(C)(C)C)cc1	0	0	-5	93*	0
COc1ccc(-c2cn(CC[C@@H]3CC[C@H](NC(=O)Nc4ccc(F)cc4)[C@@H](CO)O3)nn2)cc1	x	0	-2	50*	4
COc1ccc(-c2cnc3c(c2)C(=O)N([C@@H](C)CO)C[C@@H](C)[C@@H](CN(C)C(=O)C2CC2)O3)cc1	x	0	x	x	-1
Cc1ccc(C2=NC3(CCCCC3)NC2=S)cc1	0	x	-1	22*	4
O=Cc1c(Cl)nc2ccccn12	0	x	-6	-1	-2
CCc1cccc2c(C(=O)COC(=O)c3ccc([N+](=O)[O-])s3)c[nH]c12	44*	x	0	14	-3
COc1cc(OC)cc(C(=O)N[C@H](C(=O)OCC(=O)Nc2ccc(C(C)C)cc2)C(C)C)c1	0	64*	19	-7	-3
Cc1ccc(CSCC(=O)Nc2ccccc2F)cc1	43*	0	2	u	-3
Cc1cc(C)n2cc(CSc3ncn[nH]3)nc2n1	43*	x	7	-3	3
C[C@@H]1CN([C@H](C)CO)C(=O)Cc2cc(NC(=O)CCN3CCOCC3)ccc2O[C@@H]1CN(C)C	0	x	-3	2	-1
COc1ccc(NC(=O)Nc2cccc3c2O[C@H](CN(C)C(=O)NC2CCCCC2)[C@H](C)CN([C@H](C)CO)C3=O)cc1	-1	32*	-1	-4	3
Cc1ccc(-c2nn(-c3ccccc3Cl)cc2C(=O)NCC2CCCO2)cc1 (stereo unspecified)	-1	x	-2	30*	-1
CCCCCCCCCCCCCCCC[N+](C)(C)CCl	-1	0	88*	18	1
O=C(C1CCC1)N1CC[C@H]2[C@H](CO)Nc3ccc(Br)cc3[C@H]21	x	0	5	9	1
SMILES	FGF22 binding	E-sel inducer	ERAP1 HTS inh	DENV2 CPE rescue	CFTR F508del cor
CC1=CC2=NC(=O)CC(C)(C(=O)N(CC(=O)NC3CCCC3)Cc3ccccc3)N2C=C1 (stereo unspecified)	0	41*	-4	-5	-3
COc1ccc(S(=O)(=O)Nc2ccc3c(c2)C(=O)N([C@H](C)CO)C[C@@H](C)[C@H](CN(C)Cc2ccc(Cl)c(Cl)c2)O3)cc1	0	40*	-3	1	6
Cc1noc(C)c1S(=O)(=O)N(C)C[C@@H]1OCCCC[C@@H](C)Oc2ccc(NS(C)(=O)=O)cc2C(=O)N([C@@H](C)CO)C[C@@H]1C	1	0	0	-1	0
CCOP(=O)(c1ccccc1)C(O)c1ccc(F)cc1 (stereo unspecified)	0	-1	-9	x	x
CCCCCNc1nc2sc3c(c2c(=O)n1-c1cccc(Cl)c1)CCN(C)C3	0	42*	x	-1	-4
CCCNC(=O)NC[C@H]1[C@H](c2ccc(C3=CCCCC3)cc2)[C@@H](CO)N1C(C)=O	1	0	0	22*	2
C[C@@H]1CN([C@H](C)CO)C(=O)c2cc(-c3ccccc3F)cnc2O[C@H]1CN(C)C(=O)C1CCC1	0	1	0	1	1
C[C@H](CO)N1C[C@H](C)[C@@H](CN(C)S(C)(=O)=O)Oc2ccc(NS(=O)(=O)c3cccs3)cc2C1=O	0	429*	x	-6	-4
C[C@H]1CN([C@@H](C)CO)C(=O)c2cccc(NS(=O)(=O)c3cn(C)cn3)c2O[C@H]1CN(C)Cc1ccc(Oc2ccccc2)cc1	0	0	0	13	2
CNC[C@@H]1Oc2cc(C#CCOC)ccc2S(=O)(=O)N([C@H](C)CO)C[C@H]1C	x	0	x	x	0
CC(C)C[C@@H]1COc2cc(NCCO)ccc2S(=O)(=O)N1	1	0	6	59*	-4
O=S(=O)(NC1CCN(Cc2ccc(OCCO)cc2)CC1)c1cc(C(F)(F)F)ccc1Cl	0	x	-3	29*	2
O=C(CNC(=O)c1ccc(N2C(=O)c3ccccc3C2=O)cc1)OCC(=O)c1ccc(Cl)cc1	0	x	3	3	6
O=C(C1CCCCC1)N1[C@@H]2CN(S(=O)(=O)c3ccccc3)c3ccccc3[C@@H]2[C@@H]1CO	0	0	3	13	-2
CO[C@H]1CN(C)C(=O)c2ccc(NC(=O)C3CC3)cc2OC[C@H](C)N(C(=O)CN2CCOCC2)C[C@H]1C	0	0	1	-1	2
O=C(CC1CC1)N[C@H]1C[C@@H]2O[C@@H](CO)CC[C@@H]2O[C@@H]1CCc1ccc(C#Cc2ccccc2)cc1	0	x	0	21*	1
